Measurements: ChEMBL document CHEMBL3826882, “Discovery of 1-((2R,4aR,6R,7R,7aR)-2-Isopropoxy-2-oxidodihydro-4H,6H-spiro[furo[3,2-d][1,3,2]dioxaphosphinine-7,2'-oxetan]-6-yl)pyrimidine-2,4(1H,3H)-dione (JNJ-54257099), a 3'-5'-Cyclic Phosphate Ester Prodrug of 2'-Deoxy-2'-Spirooxetane Uridine Triphosphate Useful for HCV Inhibition” (J Med Chem, 2016)

Experiments:
Hepatocyte [1] = test: Prodrug conversion in mouse primary hepatocytes assessed as 2'-deoxy-2'-spirooxetane uridine triphosphate level per million cells at 62.5 uM after 4 hrs using radiolabelled compound by LC-MS/MS analysis; format: ADME, cell-based
How it was run: (§1)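 Study A: fresh primary hepatocyte cultures from mouse, rat, dog and human incubated with tritiated prodrug at 2 or 62.5 µM for 4 or 24 h. Triphosphate in cell lysates reported as pmol/million hepatocytes. Duplicate or single measurements.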

Hepatocyte [2] = test: Prodrug conversion in rat primary hepatocytes assessed as 2'-deoxy-2'-spirooxetane uridine triphosphate level per million cells at 2 uM after 24 hrs using radiolabelled compound by LC-MS/MS analysis; format: ADME, cell-based; how it was run: as §1
Hepatocyte [3] = test: Prodrug conversion in human primary hepatocytes assessed as 2'-deoxy-2'-spirooxetane uridine triphosphate level per million cells at 62.5 uM after 24 hrs using radiolabelled compound by LC-MS/MS analysis; format: ADME, cell-based; how it was run: as §1
Hepatocyte [4] = test: Drug metabolism in mouse primary hepatocyte supernatant assessed as 1-((4R,5R,7R,8R)-8-hydroxy-7-(hydroxymethyl)-1,6-dioxaspiro[3.4]octan-5-yl)pyrimidine-2,4(1H,3H)-dione formation at 2 to 62.5 uM after 4 to 24 hrs using radiolabeled compound by HPLC analysis; format: ADME, cell-based; details: hepatocytes
How it was run: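 Fresh primary hepatocyte cultures incubated with tritiated prodrug (5'-[3H]) at 2 and 62.5 µM for 4 and 24 h. Supernatants taken after protein precipitation and profiled by HPLC with radioactivity detection. Cell lysates profiled for metabolites by radio-LC. Cyclic monophosphate also measured by LC/MS/MS.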

[5] = Drug metabolism in dog primary hepatocytes assessed as ((4R,5R,7R,8R)-5-(2,4-dioxo-3,4-dihydropyrimidin-1(2H)-yl)-8-hydroxy-1,6-dioxaspiro[3.4]octan-7-yl)methyl dihydrogen phosphate formation at 2 to 62.5 uM after 4 hrs using radiolabeled compound by LC-MS/MS analysis; format: ADME, cell-based, Canis lupus familiaris, Hepatocyte
How it was run: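 Study A: primary cultured hepatocytes (mouse, rat, dog, human) incubated with 2 or 62.5 µM 5'-[3H]-labelled prodrug for 4 and 24 h. Cell lysates were analysed for triphosphate. Supernatants were protein-precipitated and profiled by HPLC with radioactivity detection. Cyclic monophosphate was also assessed by LC/MS/MS.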

Hepatitis C virus [6] = test: Antiviral activity against HCV genotype 1a infected in homozygous cDNA-uPA chimeric SCID mouse bearing humanized hepatocytes assessed as change in HCV RNA level in serum at 100 mg/kg, po bid administered through gavage for 7 days by RT-PCR method; format: functional, Hepacivirus hominis, subtype 1a, Hepatocyte
How it was run: (§2)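 Male chimeric SCID cDNA-uPA+/+ mice with human hepatocyte liver (≥70% replacement by blood human albumin) and serum HCV RNA >1.0×10^6 copies/mL the week before dosing. Oral gavage for 7 days in 20% HP-β-CD, 50-200 mg/kg QD or BID. Serum sampled pre-dose on days 1, 2, 3, 5 and 7. Real-time PCR; mean change in log10 copies/mL, day 7 vs day 1 pre-dose.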

Hepatitis C virus [7] = test: Antiviral activity against HCV genotype 1a infected in homozygous cDNA-uPA chimeric SCID mouse bearing humanized hepatocytes assessed as change in HCV RNA level in serum at 200 mg/kg, po qd administered through gavage for 7 days by RT-PCR method; format: functional, Hepacivirus hominis, subtype 1a, Hepatocyte; how it was run: as §2
Hepatitis C virus [8] = test: Antiviral activity against HCV genotype 3a infected in homozygous cDNA-uPA chimeric SCID mouse bearing humanized hepatocytes assessed as change in HCV RNA level in serum at 100 mg/kg, po bid administered through gavage for 7 days by RT-PCR method; format: functional, Hepacivirus hominis, Hepatocyte; how it was run: as §2
Hepatitis C virus [9] = test: Antiviral activity against HCV genotype 3a infected in homozygous cDNA-uPA chimeric SCID mouse bearing humanized hepatocytes assessed as reduction in HCV RNA level in serum administered through oral gavage once daily for 7 days by RT-PCR method; format: functional, organism-based; details: Hepacivirus hominis, Hepatocyte; how it was run: as §2
[10] = Prodrug conversion in dog cryopreserved hepatocytes assessed as 2'-deoxy-2'-spirooxetane uridine triphosphate level per million cells at 10 uM after 2 hrs by LC-MS/MS analysis; format: ADME, cell-based, Canis lupus familiaris, Hepatocyte
How it was run: (§3)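 Plated cryopreserved hepatocytes (study B) incubated with 10 µM unlabeled prodrug for 2, 8 or 24 h. Triphosphate measured in cell lysates and expressed as pmol/million hepatocytes. Quantification limit 2 ng/10^6 cells.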

Hepatocyte [11] = test: Prodrug conversion in human cryopreserved hepatocytes assessed as 2'-deoxy-2'-spirooxetane uridine triphosphate level per million cells at 10 uM after 8 hrs by LC-MS/MS analysis; format: ADME, cell-based; how it was run: as §3
Hepatocyte [12] = test: Drug level in human hepatocytes in presence of pan-CYP inhibitor 1-ABT by LC-MS/MS analysis; format: ADME, cell-based
Hepatocyte [13] = test: Prodrug conversion in human hepatocytes assessed as 2'-deoxy-2'-spirooxetane uridine triphosphate formation in presence of CYP2C8 and CYP2C9 inhibitor montelukast by LC-MS/MS analysis; format: ADME, cell-based
Liver [14] = test: Tlast in mouse liver at 50 mg/kg, po; format: ADME, organism-based; details: in vivo
How it was run: (§4)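 Single oral dose of 50 mg/kg formulated in 20% HP-β-cyclodextrin. Prodrug and its triphosphate were measured in plasma and liver (ng/mL or ng/g) over time, and Cmax, tmax, AUC, tlast and t1/2 were derived. For some analytes, data from two independent studies are reported.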

Liver [15] = test: Half life in mouse liver assessed as 2'-deoxy-2'-spirooxetane uridine triphosphate at 50 mg/kg, po; format: ADME, organism-based; details: in vivo
How it was run: (§5)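 Single oral dose of 50 mg/kg in 20% HP-β-cyclodextrin. Prodrug and triphosphate measured in plasma and liver over time (tlast 6–30 h). Half-life, Cmax, tmax and AUC0-last derived; liver/plasma ratio taken from AUC0-last. Prodrug data pooled from two independent studies.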

[16] = Tmax in dog plasma at 50 mg/kg, po; format: ADME, organism-based, Canis lupus familiaris; how it was run: as §4
[17] = Half life in dog plasma at 50 mg/kg, po; format: ADME, organism-based, Canis lupus familiaris; how it was run: as §5
[18] = AUC (0 to infinity) in dog plasma at 50 mg/kg, po; format: ADME, organism-based, Canis lupus familiaris; parameters: dose 50 mg/kg, time infinity, route oral
How it was run: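 Oral dose 50 mg/kg, formulated in 20% HP-β-cyclodextrin. Prodrug and triphosphate were measured in plasma and liver (ng/mL or ng/g). Parameters derived were Cmax, tmax, AUC0-last, AUC0-inf and t1/2. Some prodrug data come from two independent studies.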

[19] = Ratio of AUC (0 to last) in dog liver to AUC (0 to last) in dog plasma; format: ADME, Canis lupus familiaris; how it was run: as §5

`[3H]C1O[P@](=O)(OC(C)C)O[C@@H]2[C@@H]1O[C@@H](n1ccc(=O)[nH]c1=O)[C@@]21CCO1` (some centres undefined) showed a Drug metabolism (Hepatocyte [1]) of 0.12 pmol, a Drug metabolism (Hepatocyte [2]) of 0.027 pmol and a Drug metabolism (Hepatocyte [3]) of 0.38 pmol. For the same compound, the Drug metabolism (Hepatocyte [4]) was “metabolite_detected” and the Drug metabolism [5] was “metabolite_detected”.

Work on `CC(C)O[P@@]1(=O)OC[C@H]2O[C@@H](n3ccc(=O)[nH]c3=O)[C@@]3(CCO3)[C@@H]2O1` yielded an Activity (Hepatitis C virus [6]) of -1.17, an Activity (Hepatitis C virus [7]) of -0.64 and an Activity (Hepatitis C virus [8]) of -1.08. For the same compound, the Activity (Hepatitis C virus [9]) was “Dose-dependent effect”, the Drug metabolism [10] was < 2 ng and the Drug metabolism (Hepatocyte [11]) was 0.172 pmol. For the same compound, the Drug uptake (Hepatocyte [12]) was “Active”, the Drug metabolism (Hepatocyte [13]) was “metabolite_detected” and the Tlast (Liver [14]) was 6 h. The t1/2 (Liver [15]) was 3.9 h, the Tmax [16] was 1.5 h and the half-life [17] was 7.3 h. It also gave an AUC(0-inf) [18] of 29100 ng·h/mL and a Kp [19] of 1.4.
